Experimental data reported in ChEMBL document CHEMBL1128723, “Orally bioavailable benzisothiazolone inhibitors of human leukocyte elastase” (J Med Chem, 1995).

Tests used:
[1] = Compound was tested for in vivo bioavailability in dog; assay type: ADME, organism-based, Canis lupus familiaris; conditions: read-out: Bioavailabiility
Procedure, shortened: (§1)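 Fasted rats, beagle dogs or cynomolgus monkeys were dosed orally at 20 mg/kg (one compound at 10 mg/kg) or iv at 5 mg/kg. Vehicles were mainly 0.05% lactic acid in water (oral) or 5% dextrose/0.05% lactic acid (iv). Blood was drawn at intervals, extracted with toluene/hexane (9:1) containing internal standard, and parent quantified by reverse-phase HPLC.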

[2] = Compound was tested for in vivo bioavailability in hamsters; assay type: ADME, organism-based; conditions: cricetinae, read-out: Bioavailabiility
[3] = Compound was tested for in vivo bioavailability in monkey; assay type: ADME, organism-based; conditions: simiiformes, read-out: Bioavailabiility; procedure, shortened: as §1
[4] = Compound was tested for in vivo bioavailability in rat; assay type: ADME, organism-based; conditions: read-out: Bioavailabiility; procedure, shortened: as §1
[5] = Oral bioavailability in Beagle dogs at oral dose of 20 mg/kg and an intravenous dose of 5 mg/kg was administered; assay type: ADME, organism-based, Canis lupus familiaris; conditions: dog, in vivo, read-out: BA; procedure, shortened: as §1
[6] = Maximum plasma concentration in Beagle dogs at oral dose of 20 mg/kg and an intravenous dose of 5 mg/kg was administered; assay type: ADME, organism-based, Canis lupus familiaris; conditions: dog; procedure, shortened: as §1
[7] = Compound was tested for half life time period in hamster blood; assay type: ADME, organism-based; conditions: cricetinae
Procedure, shortened: (§2)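 Fresh heparinized blood from rats, hamsters, beagle dogs and cynomolgus monkeys was used within 4 h of collection. Compound was added from DMSO to a starting concentration of 100 μM and incubated at 37 °C with sampling at intervals. Samples were quenched with acetonitrile/TFA and the supernatant assayed by reverse-phase HPLC for loss of parent, giving the half-life. Control incubations were run with each assay.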

[8] = Compound was tested for half life time period in hamster jejunum; assay type: ADME, organism-based; conditions: cricetinae
Procedure, shortened: (§3)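 Jejunum (fresh-frozen animal tissue or unused human transplant tissue) was homogenized in pH 7.2 modified Ringer's buffer, spun at 9000g, and the supernatant kept. Compound was added from DMSO at 100 μM starting concentration and incubated at 37 °C, sampled at intervals. Samples were acetonitrile-quenched and parent measured by RP-HPLC to give the half-life.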

[9] = Compound was tested for half life time period in hamster liver S9; assay type: ADME, S9 fraction; conditions: cricetinae
Procedure, shortened: (§4)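 Liver S9 was prepared by homogenizing in 50 mM Na/K phosphate/KCl buffer and spinning at 9000g for 20 min. S9 was used at 8 mg/mL protein with an NADPH-generating system and preincubated 5 min at 37 °C. Compound was added from DMSO at 100 μM starting concentration and incubated at 37 °C. Parent disappearance was followed by RP-HPLC over time to give the half-life.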

[10] = Compound was tested for plasma concentration in Beagle dogs at oral dose of 20 mg/kg and an intravenous dose of 5 mg/kg was administered; assay type: ADME, organism-based, Canis lupus familiaris; conditions: dog; procedure, shortened: as §1
[11] = Compound was tested for the half life time period in dog blood; assay type: ADME, organism-based, Canis lupus familiaris; procedure, shortened: as §2
[12] = Human tissue stability for the compound was determined by its half life time period in human blood; assay type: ADME, organism-based
[13] = Human tissue stability for the compound was determined by its half life time period in human jejunum; assay type: ADME, organism-based; procedure, shortened: as §3
[14] = Compound was tested for the half life time period in dog jejunum; assay type: ADME, organism-based, Canis lupus familiaris; procedure, shortened: as §3
[15] = Compound was tested for the half life time period in dog liver S9; assay type: ADME, Canis lupus familiaris, S9 fraction; procedure, shortened: as §4
[16] = Compound was tested for the half life time period in monkey blood; assay type: ADME, tissue-based; conditions: simiiformes; procedure, shortened: as §2
[17] = Compound was tested for the half life time period in monkey jejunum; assay type: ADME, tissue-based; conditions: simiiformes; procedure, shortened: as §3
[18] = Compound was tested for the half life time period in rat jejunum; assay type: ADME, organism-based; procedure, shortened: as §3
[19] = Compound was tested for the half life time period in rat liver S9; assay type: ADME, S9 fraction; procedure, shortened: as §4
[20] = Human tissue stability for the compound was determined by its half life time period in human liver; assay type: ADME, organism-based; procedure, shortened: as §4
Neutrophil elastase = target: T1, Neutrophil elastase (Homo sapiens, UniProt P08246); assay: Potency of inhibition against human leukocyte elastase (HLE) expressed as an apparent binding constant
T1 sequence (P08246 whole entry): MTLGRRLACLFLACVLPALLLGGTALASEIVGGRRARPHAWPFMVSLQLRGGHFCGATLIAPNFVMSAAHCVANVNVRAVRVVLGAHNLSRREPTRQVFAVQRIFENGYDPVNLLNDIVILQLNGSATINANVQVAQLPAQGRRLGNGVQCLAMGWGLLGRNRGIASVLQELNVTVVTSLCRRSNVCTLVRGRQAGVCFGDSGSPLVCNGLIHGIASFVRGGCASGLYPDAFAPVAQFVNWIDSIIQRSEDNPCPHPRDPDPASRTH

Cricetinae gen. sp. [21] = assay: Compound was tested for effective dose required for the inhibition of human leukocyte elastase in the HLE-induced hamster hemorrhage model; assay type: functional, Cricetulus griseus
[22] = Compound was tested for the half life time period in monkey liver S9; assay type: ADME, subcellular, S9 fraction; conditions: simiiformes; procedure, shortened: as §4
[23] = Compound was tested for the half life time period in rat blood; assay type: ADME, organism-based; procedure, shortened: as §2
Cricetinae gen. sp. [24] = assay: Inhibitory activity was determined against HLE-induced hamster hemorrhage model by intravenous administration at a dose of 1 mg/kg; assay type: functional, Cricetulus griseus
Cricetinae gen. sp. [25] = assay: Effective dose required for the inhibition of human leukocyte elastase in the HLE-induced hamster hemorrhage model.; assay type: functional, Cricetulus griseus

bioavailability [5] [%] | Cmax [6] [ng/mL] | half-life [10] [min] | half-life [12] [min] | half-life [13] [min] | half-life [20] [min] | Ki (Neutrophil elastase) [nM] | SMILES | also measured
21 | 1200 | 137 | 36 | 170 | 37.3 | 0.013 | COc1cc(C(C)C)c2c(c1)S(=O)(=O)N(COC(=O)c1c(Cl)ccc(OCCN3CCOCC3)c1Cl)C2=O | bioavailability [1]: 21%; bioavailability [2]: < 3%; bioavailability [3]: < 1%; bioavailability [4]: 1%; half-life [7]: 259 min; half-life [8]: 1.3 min; half-life [9]: < 5 min; half-life [11]: 90 min; half-life [14]: 394 min; half-life [15]: 30.2 min; half-life [16]: 57.2 min; half-life [17]: 32.3 min; half-life [18]: 60.8 min; half-life [19]: 12.4 min; ED50 (Cricetinae gen. sp. [21]): 3 mg/kg; half-life [22]: 2.9 min; half-life [23]: 6 min
8 | 220 | 23 | > 1200 | 113 | 40.2 | 0.2 | CC(C)c1cc(O)cc2c1C(=O)N(COC(=O)c1c(Cl)ccc(S(=O)(=O)N3CCN(C)CC3)c1Cl)S2(=O)=O | 
 |  |  | 20 | 13 | 4.9 | 0.008 | CC(C)c1cccc2c1C(=O)N(COC(=O)c1c(Cl)ccc(OCCN3CCOCC3)c1Cl)S2(=O)=O | inhibition in vivo at 1 mg/kg (Cricetinae gen. sp. [24]): 87%
 |  |  | < 15 |  |  | 0.011 | COc1cc(C(C)C)c2c(c1)S(=O)(=O)N(COC(=O)c1c(Cl)ccc(OCC(=O)O)c1Cl)C2=O | 
14 | 300 | 74 | 130 | 80 | 23.9 | 0.013 | COc1cc(C(C)C)c2c(c1)S(=O)(=O)N(COC(=O)c1c(Cl)ccc(S(=O)(=O)N(C)CCN(C)C)c1Cl)C2=O | 
21 | 390 | 78 | 90 | 99 | 28.9 | 0.011 | COc1cc(C(C)C)c2c(c1)S(=O)(=O)N(COC(=O)c1c(Cl)ccc(S(=O)(=O)N3CCN(C)CC3)c1Cl)C2=O | 
46 | 325 | 432 | 110 | 218 | 110 | 0.014 | COc1cc(C(C)C)c2c(c1)S(=O)(=O)N(COC(=O)c1c(Cl)ccc(OCCN3CCCC3)c1Cl)C2=O | ED50 (Cricetinae gen. sp. [25]): 1 mg/kg
 |  |  | < 5 |  |  |  | O=C1c2ccccc2S(=O)(=O)N1CSc1nnnn1-c1ccccc1 | 
